Key:
J774.A1 = assay: Antiproliferative activity against mouse J774A1 cells after 72 hrs by MTT conversion assay; type: cell-based; conditions: J774.A1, 72 h
Outline: (§1)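 Cells (3.4 × 10^4 per well) adhered 2 h at 37 °C, 5% CO2; medium replaced with fresh medium and 1:4 serial dilutions of test compound added, then incubated 72 h; 6-mercaptopurine serial dilutions in some experiments. Viability by MTT conversion, OD read at 620 nm; % dead cells = 100 − (OD treated/OD control) × 100.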

HEK293 = assay: Antiproliferative activity against HEK293 cells after 72 hrs by MTT conversion assay; type: cell-based, Homo sapiens; outline: as §1
WEHI-164 = assay: Antiproliferative activity against mouse WEHI164 cells after 72 hrs by MTT conversion assay; type: functional, cell-based; outline: as §1
[1] = Homo sapiens, HEK293, 72 h, read-out: IC50
[2] = Mus musculus, WEHI-164, 72 h, read-out: IC50

SMILES | IC50 (J774.A1) | IC50 (HEK293; hek293) | IC50 (WEHI-164; wehi-164) | IC50 (HEK293; [1]) | IC50 (WEHI-164; [2])
CC(=O)N[C@H]1[C@H](O[C@H]2CC[C@]3(C)[C@H]4CC=C5[C@@H]6CC(C)(C)CC[C@]6(C(=O)O[C@@H]6O[C@H](COC(C)=O)[C@@H](O)[C@H](O[C@@H]7OC[C@@H](O)[C@H](O)[C@H]7O)[C@H]6O[C@@H]6OC[C@@H](O)[C@H](O[C@@H]7OC[C@](O)(CO)[C@H]7O)[C@H]6O)[C@H](O)C[C@@]5(C)[C@]4(C)CC[C@H]3C2(C)C)O[C@H](CO[C@@H]2OC[C@H](O)[C@H](O[C@@H]3OC[C@@H](O)[C@H](O)[C@H]3O)[C@H]2O)[C@@H](O[C@@H]2O[C@H](CO)[C@@H](O)[C@H](O)[C@H]2O)[C@@H]1O | 2900 nM | Not Traceable | Not Traceable |  | 
C=C[C@@](C)(O)CC/C=C(\C)C(=O)O[C@@H]1[C@@H](OC(=O)/C=C/c2ccccc2)[C@H](O[C@H]2[C@H](O)[C@@H](COC(C)=O)O[C@@H](OC(=O)[C@]34CCC(C)(C)C[C@H]3C3=CC[C@@H]5[C@@]6(C)CC[C@H](O[C@@H]7O[C@H](CO[C@@H]8OC[C@H](O)[C@H](O[C@@H]9OC[C@@H](O)[C@H](O)[C@H]9O)[C@H]8O)[C@@H](O[C@@H]8O[C@H](CO)[C@@H](O)[C@H](O)[C@H]8O)[C@H](O)[C@H]7NC(C)=O)C(C)(C)[C@@H]6CC[C@@]5(C)[C@]3(C)C[C@H]4O)[C@@H]2O[C@@H]2OC[C@@H](O)[C@H](O[C@@H]3OC[C@](O)(CO)[C@H]3O)[C@H]2O)OC[C@H]1O | 840 nM |  |  | 360 nM | 380 nM
CC(=O)N[C@H]1[C@H](O[C@H]2CC[C@]3(C)[C@H]4CC=C5[C@@H]6CC(C)(C)CC[C@]6(C(=O)O[C@@H]6O[C@H](CO)[C@@H](O)[C@H](O[C@@H]7OC[C@@H](O)[C@H](O)[C@H]7O)[C@H]6O[C@@H]6OC[C@@H](O)[C@H](O[C@@H]7OC[C@](O)(CO)[C@H]7O)[C@H]6O)[C@H](O)C[C@@]5(C)[C@]4(C)CC[C@H]3C2(C)C)O[C@H](CO[C@@H]2OC[C@H](O)[C@H](O[C@@H]3OC[C@@H](O)[C@H](O)[C@H]3O)[C@H]2O)[C@@H](O[C@@H]2O[C@H](CO)[C@@H](O)[C@H](O)[C@H]2O)[C@@H]1O | 1200 nM | Not Traceable | Not Traceable |  | 
C=C[C@](C)(O)CC/C=C(\C)C(=O)O[C@@H]1[C@@H](O)[C@H](O[C@H]2[C@H](O)[C@@H](COC(C)=O)O[C@@H](OC(=O)[C@]34CCC(C)(C)C[C@H]3C3=CC[C@@H]5[C@@]6(C)CC[C@H](O[C@@H]7O[C@H](CO[C@@H]8OC[C@H](O)[C@H](O[C@@H]9OC[C@@H](O)[C@H](O)[C@H]9O)[C@H]8O)[C@@H](O[C@@H]8O[C@H](CO)[C@@H](O)[C@H](O)[C@H]8O)[C@H](O)[C@H]7NC(C)=O)C(C)(C)[C@@H]6CC[C@@]5(C)[C@]3(C)C[C@H]4O)[C@@H]2O[C@@H]2OC[C@@H](O)[C@H](O[C@@H]3OC[C@](O)(CO)[C@H]3O)[C@H]2O)OC[C@H]1O | 520 nM |  |  | 270 nM | 490 nM
CC(=O)N[C@H]1[C@H](O[C@H]2CC[C@]3(C)[C@H]4CC=C5[C@@H]6CC(C)(C)CC[C@]6(C(=O)O[C@@H]6O[C@H](COC(C)=O)[C@@H](O)[C@H](O[C@@H]7OC[C@@H](O)[C@H](O)[C@H]7O)[C@H]6O[C@@H]6OC[C@@H](O)[C@H](O[C@@H]7OC[C@](O)(CO)[C@H]7O)[C@H]6O)[C@H](O)C[C@@]5(C)[C@]4(C)CC[C@H]3C2(C)C)O[C@H](CO[C@@H]2OC[C@H](O)[C@H](O[C@@H]3OC[C@H](O)[C@H](O)[C@H]3O)[C@H]2O)[C@@H](O[C@@H]2O[C@H](CO)[C@@H](O)[C@H](O)[C@H]2O)[C@@H]1O | 3100 nM | Not Traceable | Not Traceable |  | 
C=C[C@](C)(O)CC/C=C(\C)C(=O)O[C@@H]1[C@@H](O)[C@H](O[C@H]2[C@H](O)[C@@H](COC(C)=O)O[C@@H](OC(=O)[C@]34C[C@H](O)C(C)(C)C[C@H]3C3=CC[C@@H]5[C@@]6(C)CC[C@H](O[C@@H]7O[C@H](CO[C@@H]8OC[C@H](O)[C@H](O[C@@H]9OC[C@@H](O)[C@H](O)[C@H]9O)[C@H]8O)[C@@H](O[C@@H]8O[C@H](CO)[C@@H](O)[C@H](O)[C@H]8O)[C@H](O)[C@H]7NC(C)=O)C(C)(C)[C@@H]6CC[C@@]5(C)[C@]3(C)C[C@H]4O)[C@@H]2O[C@@H]2OC[C@@H](O)[C@H](O[C@@H]3OC[C@](O)(CO)[C@H]3O)[C@H]2O)OC[C@H]1O | 31 nM |  |  | 250 nM | 100 nM
C=C[C@@](C)(O)CC/C=C(\C)C(=O)O[C@@H]1[C@@H](OC(=O)/C=C/c2ccccc2)[C@H](O[C@H]2[C@H](O)[C@@H](COC(C)=O)O[C@@H](OC(=O)[C@]34C[C@H](O)C(C)(C)C[C@H]3C3=CC[C@@H]5[C@@]6(C)CC[C@H](O[C@@H]7O[C@H](CO[C@@H]8OC[C@H](O)[C@H](O[C@@H]9OC[C@H](O)[C@H](O)[C@H]9O)[C@H]8O)[C@@H](O[C@@H]8O[C@H](CO)[C@@H](O)[C@H](O)[C@H]8O)[C@H](O)[C@H]7NC(C)=O)C(C)(C)[C@@H]6CC[C@@]5(C)[C@]3(C)C[C@H]4O)[C@@H]2O[C@@H]2OC[C@@H](O)[C@H](O[C@@H]3OC[C@](O)(CO)[C@H]3O)[C@H]2O)OC[C@H]1O | 3000 nM |  |  | 2800 nM | 2700 nM
CC(=O)N[C@H]1[C@H](O[C@H]2CC[C@]3(C)[C@H]4CC=C5[C@@H]6CC(C)(C)[C@@H](O)C[C@]6(C(=O)O[C@@H]6O[C@H](COC(C)=O)[C@@H](O)[C@H](O[C@@H]7OC[C@@H](O)[C@H](O)[C@H]7O)[C@H]6O[C@@H]6OC[C@@H](O)[C@H](O[C@@H]7OC[C@](O)(CO)[C@H]7O)[C@H]6O)[C@H](O)C[C@@]5(C)[C@]4(C)CC[C@H]3C2(C)C)O[C@H](CO[C@@H]2OC[C@H](O)[C@H](O[C@@H]3OC[C@@H](O)[C@H](O)[C@H]3O)[C@H]2O)[C@@H](O[C@@H]2O[C@H](CO)[C@@H](O)[C@H](O)[C@H]2O)[C@@H]1O | 2200 nM |  |  | 3900 nM | 2000 nM
CC(=O)N[C@H]1[C@H](O[C@H]2CC[C@]3(C)[C@H]4CC=C5[C@@H]6CC(C)(C)CC[C@]6(C(=O)O[C@@H]6O[C@H](COC(C)=O)[C@@H](O)[C@H](O[C@@H]7OC[C@@H](O)[C@H](O)[C@H]7OC(=O)/C=C/c7ccccc7)[C@H]6O[C@@H]6OC[C@@H](O)[C@H](O[C@@H]7OC[C@](O)(CO)[C@H]7O)[C@H]6O)[C@H](O)C[C@@]5(C)[C@]4(C)CC[C@H]3C2(C)C)O[C@H](CO[C@@H]2OC[C@H](O)[C@H](O[C@@H]3OC[C@@H](O)[C@H](O)[C@H]3O)[C@H]2O)[C@@H](O[C@@H]2O[C@H](CO)[C@@H](O)[C@H](O)[C@H]2O)[C@@H]1O | 980 nM |  |  | 560 nM | 940 nM

Reference: ChEMBL document CHEMBL1158842, “Antiproliferative triterpene saponins from Entada africana” (J Nat Prod, 2006)
